Measurements taken from ChEMBL document CHEMBL2424619, “Small-molecule ligands of methyl-lysine binding proteins: optimization of selectivity for L3MBTL3” (J Med Chem, 2013).

Columns and labels:
[1] = target: T1, Muscarinic acetylcholine receptor M1 (Homo sapiens, UniProt P11229); assay: Antagonist activity at muscarinic M1 receptor (unknown origin) expressed in HEK293T cells assessed as inhibition of UNC1679 calcium mobilization; format: functional, cell-based, HEK-293T
T1 sequence (P11229 whole entry): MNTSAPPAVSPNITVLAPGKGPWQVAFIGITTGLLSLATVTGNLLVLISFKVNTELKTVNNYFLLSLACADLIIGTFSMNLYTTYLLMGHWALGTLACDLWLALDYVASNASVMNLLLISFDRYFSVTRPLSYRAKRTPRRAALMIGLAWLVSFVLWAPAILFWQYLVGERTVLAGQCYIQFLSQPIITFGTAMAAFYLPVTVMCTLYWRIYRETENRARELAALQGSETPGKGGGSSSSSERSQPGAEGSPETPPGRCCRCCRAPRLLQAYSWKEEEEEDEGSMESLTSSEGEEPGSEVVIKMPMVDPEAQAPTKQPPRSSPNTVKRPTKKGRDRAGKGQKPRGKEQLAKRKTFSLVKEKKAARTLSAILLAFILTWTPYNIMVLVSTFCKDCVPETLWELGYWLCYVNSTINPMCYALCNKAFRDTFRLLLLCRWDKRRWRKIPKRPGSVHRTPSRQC

[2] = target: T2, Muscarinic acetylcholine receptor M1 (Homo sapiens) (UniProt P11229); assay: Antagonist activity at muscarinic M1 receptor (unknown origin) expressed in HEK293T cells assessed as inhibition of UNC1679 calcium mobilization at 30 uM; format: functional, cell-based; details: HEK-293T
T2 sequence (whole entry): T1 sequence (P11229 whole entry)
Summary of the method: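 Test compound assayed for M1 antagonism at one concentration, 30 μM, scored as percent inhibition.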

Compound | IC50 [1] | inhibition [2]
O=C(c1ccc(C(=O)N2CCC(N3CCCC3)CC2)c(Nc2ccccc2)c1)N1CCC(N2CCCC2)CC1 | 3.5 µM | 
CCN1Cc2ccc(NC(=O)c3ccc(C(=O)N4CCC(C5CCCN5)CC4)cc3)cc2C1 (configuration not stated) |  | < 20%
